Screens as filed in PubChem BioAssay.
UHRF1 binding: blocks human UHRF1 binding to methylated DNA; UHRF1 binding to methylated oligo, TR-FRET; inhibition, % at 4.4 µM; actives 0.75% (n = 370,000); AID 687016;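 also: UHRF1 SRA domain binding a hemimethylated CpG hairpin DNA probe; 0% = median of test compound wells and 100% = reference inhibitor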
Target sequence (Q96T88 whole entry, looked up, the tested form may be a part): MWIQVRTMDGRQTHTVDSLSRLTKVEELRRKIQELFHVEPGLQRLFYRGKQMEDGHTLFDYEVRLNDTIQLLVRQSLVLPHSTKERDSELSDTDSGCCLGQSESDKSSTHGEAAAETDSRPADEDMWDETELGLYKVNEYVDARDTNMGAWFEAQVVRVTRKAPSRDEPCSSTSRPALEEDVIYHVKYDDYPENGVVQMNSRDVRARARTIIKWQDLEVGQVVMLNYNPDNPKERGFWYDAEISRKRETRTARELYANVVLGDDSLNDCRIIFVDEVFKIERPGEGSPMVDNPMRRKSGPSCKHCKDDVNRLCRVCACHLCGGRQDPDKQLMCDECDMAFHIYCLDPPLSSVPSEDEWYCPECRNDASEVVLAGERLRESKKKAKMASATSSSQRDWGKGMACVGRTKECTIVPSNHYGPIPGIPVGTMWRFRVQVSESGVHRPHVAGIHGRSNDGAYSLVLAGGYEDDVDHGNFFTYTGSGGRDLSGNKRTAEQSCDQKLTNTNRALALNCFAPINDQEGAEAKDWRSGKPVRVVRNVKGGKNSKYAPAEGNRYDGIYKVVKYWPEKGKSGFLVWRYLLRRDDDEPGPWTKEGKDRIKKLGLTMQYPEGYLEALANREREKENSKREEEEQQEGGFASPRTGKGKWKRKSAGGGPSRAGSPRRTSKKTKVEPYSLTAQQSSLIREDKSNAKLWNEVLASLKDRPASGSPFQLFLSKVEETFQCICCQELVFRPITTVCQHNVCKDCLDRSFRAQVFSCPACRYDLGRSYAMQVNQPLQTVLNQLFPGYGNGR
CASP6 VEID inh: inhibitors of human caspase-6; P55212; inhibition, % at 12.5 µM; purified caspase-6, Z-VEID-R110 cleavage fluorescence; AID 686996; actives 0.53% (n = 350,000);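 active = mean inhibition across replicates at least about 35%, with every replicate also reaching that limit, limit read from the data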;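 also: 0% = median of neutral control wells and 100% = no fluorescence left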
MBD2 inh: blocks human MBD2 binding to methylated DNA | TR-FRET, MBD2 binding to methylated oligonucleotide | actives 0.31% (n = 370,000) | inhibition, % at 4.4 µM | Q9UBB5; in the data active = inhibition above about 13%
TDP2 inh: TDP2 (human) inhibition, absorbance primary screen | recombinant TDP2, T5PNP hydrolysis, p-nitrophenol absorbance 415 nm | O95551 | actives 0.34% (n = 370,000) | AID 720702 | inhibition, % at 12.8 µM;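 active = inhibition above the mean of all tested compounds plus 3 SD, set per campaign, cut at about 25% in these data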;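 also: 0% = DMSO with enzyme and 100% = buffer with substrate but no TDP2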
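System – recombinant human TDP2 · Amount – 120 nM TDP2 per well · Buffer or medium – Mg2+-containing Tris-HCl buffer, pH 7.5 · Reagent – T5PNP substrate, 5 mM · Dosing – 12.8 µM single point, 1% DMSO · Incubation – 2 h at 37 °C · Measured by – epi absorbance · Read-out basis – percent inhibition · Benchmarks – high control without enzyme, low control DMSO plus TDP2 · Repeats – singlicate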
LEDGF integ inh: blocks HIV-1 LEDGF/p75-dependent DNA integration. TR-FRET IN-LEDGF/p75 DNA integration, Eu/Cy5. inhibition, % at 3.7 µM. actives 0.64% (n = 370,000);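 active = inhibition above the screen-wide mean plus 3 SD, cut at about 13% in these data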;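 also: signal is the Cy5 over europium emission ratio at 671 and 618 nm; 0% = plate median of compound wells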
NSD2 HMT inh: inhibitors of human histone methyltransferase NSD2 | O96028 | NSD2 peptide methylation, AlphaScreen, 120 min | inhibition, % at 12.5 µM | actives 0.54% (n = 310,000) | AID 743445; in the data active = inhibition above about 50%
UHRF1 DNA bind: inhibits human UHRF1 binding to methylated oligonucleotide, MBD2 counter-screen; shares compounds with MBD2 inh; TR-FRET; inhibition, % at 4.4 µM; actives 25% (n = 1,000);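 also: UHRF1 SRA domain binding a labeled hemimethylated CpG hairpin DNA; 0% = vehicle only and 100% = reference inhibitor with vehicle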
MBD2 confirm: MBD2-DBD methyl-DNA binding inhibition, TR-FRET confirmation. shares compounds with MBD2 inh. actives 26% (n = 1,000). AID 720531. inhibition, % at 4.4 µM. TR-FRET MBD2-DBD binding to methylated oligonucleotide; in the data active = inhibition above about 14%
Active calls of the source: *; i = inactive; · = no result shown; ! = not active in a repeat. In the library only some 1.8% were active in any assay of this set; here they are far more common. Rule as the data show it, unless noted: active = inhibition above about 21%; inactive = the rest.

SMILES	UHRF1 binding	CASP6 VEID inh	MBD2 inh	TDP2 inh	LEDGF integ inh	NSD2 HMT inh	others
O=C(Cc1ccccc1)N1CC2(C1)[C@H](c1ccccc1)[C@H](CO)N2Cc1cccc(F)c1	·	0	·	·	·	·
COC(=O)C1=C(c2ccc(-c3ccccc3)c(F)c2)C[C@@H]2CC[C@H]1N2C(=O)NCCNC(C)=O	-2	-2	2	-5	0	·
COC(=O)C1=C(c2ccc(F)cc2OCc2ccccc2)C[C@@H]2CC[C@H]1N2C(=O)NCCN1CCOCC1	-3	0	2	0	19*	·
COC(=O)[C@@H]1[C@@H](CO)[C@@H]2Cn3c(ccc(C4=CCCC4)c3=O)[C@H]1N2S(=O)(=O)c1cn(C)cn1	·	-2	·	·	·	·
CCOC(=O)[C@@H]1[C@@H]2NC(=S)N[C@@]1(C)Oc1ccccc12	·	-2	·	·	·	·
COC(=O)[C@H]1[C@H](CO)[C@H]2Cn3c(ccc(-c4cccnc4)c3=O)[C@@H]1N2CCc1ccccc1	·	2	·	·	·	·
CCCN1[C@@H]2c3ccc(-c4cccc(OC)c4)c(=O)n3C[C@H]1[C@H](CO)[C@H]2C(=O)OC	·	0	·	·	·	·
O=C(O)[C@H]1[C@H](CO)[C@H]2Cn3c(ccc(-c4cccc(F)c4)c3=O)[C@@H]1N2CCc1ccccc1	·	3	·	·	·	·
O=C1NC(=O)N(c2ccc3c(c2)OCO3)C(=O)/C1=C\c1ccc(-c2ccccc2C(=O)O)o1	18	43*	2	-3	4	37
CC(C)COC(=O)c1ccccc1C(=O)OCC(C)C	-1	-2	0	0	-3	·
C[CH2][Hg][S]c1ccccc1C(=O)O	7	49*	8	0	i	·
CN(C)c1ccc(CN2CC=C(c3ccc(F)cc3)CC2)cc1	9	·	3	-10	-1	51*
COC(=O)[C@@H]1[C@@H](CO)[C@@H]2Cn3c(ccc(-c4ccccc4)c3=O)[C@H]1N2CC1CC1	·	-2	·	·	·	·
Fc1ccc(CCNCc2ccc(Br)cc2)cc1	35*	-1	2	4	2	4
CN1CCC2(CC1)C(C#N)=C(N)NC(S)=C2C#N	-7	47*!	-6	30*!	-1	46
COc1ccc(C#Cc2ccc([C@@H]3[C@H]4CN(C(=O)Cc5cccnc5)CCCCN4[C@H]3CO)cc2)cc1	·	0	·	·	·	·
COC1C(C)OC(OC2CC(C)(O)Cc3cc4c(c(O)c32)C(=O)c2c(O)cc3c(c2C4=O)OC2OC3(C)C(O)C(N(C)C)C2O)C(OC)C1(C)OC (stereo not drawn)	97*	18	107*	-3	3	·	UHRF1 DNA bind=102*;MBD2 confirm=109*
COC(=O)[C@H]1[C@H](CO)[C@H]2Cn3c(cccc3=O)[C@@H]1N2C(=O)C1CCCC1	·	-10	·	·	·	·
CCc1ccc(N2C(=O)NC(=O)/C(=C/c3cccn3CCOc3ccc(C)cc3)C2=O)cc1	0	10	2	3	-2	6
O=C(Cc1cccnc1)N1CCCCN2[C@@H](CO)[C@H](c3ccc(C#CC4CC4)cc3)[C@@H]2C1	·	0	·	·	·	·
Cc1ccc(-c2cc(-c3ccccc3)cc(-c3ccccc3)[n+]2-c2ccccc2C(=O)O)cc1	21*	0	19*	8	3	·	UHRF1 DNA bind=12;MBD2 confirm=28*
O=C1NCN(c2ccccc2)C12CCN(C(c1cc3ccccc3o1)c1nnnn1C1CCCCC1)CC2 (stereo not drawn)	23*	2	8	5	-2	·
C=CCN1C(=O)/C(=C/c2ccc(N3CCOCC3)o2)C(=O)NC1=S	-5	·	-8	-2	-4	4
CN(C)c1ccc(/C=C/c2cc[n+](C)c3ccccc23)cc1	18	-18	9	-2	-15	62*
C/C=C/c1ccc([C@@H]2[C@@H](CO)N3CCCCN(C(=O)Cc4ccncc4)C[C@H]23)cc1	·	-1	·	·	·	·
SMILES	UHRF1 binding	CASP6 VEID inh	MBD2 inh	TDP2 inh	LEDGF integ inh	NSD2 HMT inh	others
CN1C(=O)NC(=O)C(N=Nc2ccc(Cl)cc2)C1=O (stereo not drawn)	4	47*	-2	-13	-7	4
C#CCCC[C@@H]1OC(=O)CNC(=O)C([C@@H](C)CC)NC(=O)[C@@H]2CCCN2C(=O)C([C@@H](C)CC)OC(=O)[C@H](Cc2ccccc2)N(C)C(=O)[C@H](C(C)C)NC(=O)C1(C)C (stereo partly drawn)	43*	1	15*	-9	5	·	UHRF1 DNA bind=7;MBD2 confirm=2
COC(=O)C1=C(c2ccc(F)cc2OCc2ccccc2)C[C@@H]2CC[C@H]1N2C(=O)NCCOc1ccccc1Cl	1	-1	16*	-6	-2	·	UHRF1 DNA bind=-3;MBD2 confirm=2
N#Cc1cccc(-c2ccc([C@H]3[C@H](CO)N4CCCCN(C(=O)Cc5ccccc5)C[C@@H]34)cc2)c1	·	0	·	·	·	·
CC=Cc1ccc2n(c1=O)C[C@H]1[C@H](CO)[C@@H](C(=O)OC)[C@@H]2N1S(=O)(=O)c1ccccc1C (mixture of isomers)	·	-2	·	·	·	·
Cc1ccc(OCC(=O)Nc2ccc(Cl)cc2C(=O)c2ccccc2)cc1	4	·	0	-2	-2	4
CCCCNC(C)Cc1ccccc1 (stereo not drawn)	0	-1	4	1	-2	·
COC(=O)C1=C(c2c(C)noc2C)C[C@@H]2CC[C@H]1N2C(=O)N1CCC(C)CC1	0	0	3	-8	-1	·
CC=Cc1ccc2n(c1=O)C[C@@H]1[C@@H](CO)[C@H](C(=O)N(C)C)N[C@H]21 (mixture of isomers)	·	1	·	·	·	·
CN(C)[C@@H]1C(=O)C(C(N)=O)=C(O)[C@@]2(O)C(=O)C3=C(O)c4c(O)cccc4[C@@](C)(O)[C@H]3[C@H](O)[C@@H]12	67*	69*	35*	12	61*	·
COc1ccccc1/C=C1\C(=O)NC(=S)N(c2ccccc2)C1=O	1	·	-2	-10	5	5
O=C(O)C1CN2CCC1CC2 (stereo not drawn)	-1	0	14*	9	1	-2	UHRF1 DNA bind=7;MBD2 confirm=3
O=C(COc1ccc(Cl)cc1)NCCc1cnc[nH]1	-2	1	52*	-2	5	-2	UHRF1 DNA bind=8;MBD2 confirm=1
COc1ccc(C#Cc2ccc([C@H]3[C@@H](CO)N4CCCCN(C(=O)Cc5cccnc5)C[C@@H]34)cc2)cc1	·	1	·	·	·	·
O=C1NC(=O)N(CCC2=CCCCC2)C(=O)/C1=C\c1cccs1	6	37*	8	0	2	27
COC(=O)[C@H]1[C@H](CO)[C@H]2Cn3c(ccc(-c4ccccc4F)c3=O)[C@@H]1N2CC1CCCC1	·	-1	·	·	·	·
Cc1ccc2ccccc2c1NC(=O)CNC1CCCCC1	0	·	18*	8	0	-5	UHRF1 DNA bind=4;MBD2 confirm=5
